# Laboratory results as given in ChEMBL document CHEMBL5107962, “Covalent sortase A inhibitor ML346 prevents Staphylococcus aureus infection of Galleria mellonella” (RSC Med Chem, 2022).
# Calls of active or inactive are those of the source. No cut-off for these calls is given here.
# How the values were obtained:
# Cathepsin B [1] = biological target: T1, Cathepsin B (Homo sapiens, UniProt P07858); experiment: Inhibition of cathepsin B (unknown origin) using Cbz-Phe-Arg-AMC as substrate preincubated for 5 mins followed by substrate addition and measured after 10 mins by fluorometric assay
# How it was run: (§1)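 Cathepsin B solution (0.2 ng/µL) or cathepsin L solution (0.02 ng/µL) preincubated with compound at 40 °C for 5 min. Equal volume of pre-warmed Cbz-Phe-Arg-AMC solution added (40 µM for B, 80 µM for L). AMC fluorescence (ex 380/em 460 nm) read continuously for 10 min. Triplicates, two independent experiments, mean ± SEM.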
# Procathepsin L [2] = biological target: T2, Procathepsin L (Homo sapiens, UniProt P07711); experiment: Inhibition of cathepsin L (unknown origin) using Cbz-Phe-Arg-AMC as substrate preincubated for 5 mins followed by substrate addition and measured after 10 mins by fluorometric assay; how it was run: as §1
# Target sequence in this assay (P07711 whole entry): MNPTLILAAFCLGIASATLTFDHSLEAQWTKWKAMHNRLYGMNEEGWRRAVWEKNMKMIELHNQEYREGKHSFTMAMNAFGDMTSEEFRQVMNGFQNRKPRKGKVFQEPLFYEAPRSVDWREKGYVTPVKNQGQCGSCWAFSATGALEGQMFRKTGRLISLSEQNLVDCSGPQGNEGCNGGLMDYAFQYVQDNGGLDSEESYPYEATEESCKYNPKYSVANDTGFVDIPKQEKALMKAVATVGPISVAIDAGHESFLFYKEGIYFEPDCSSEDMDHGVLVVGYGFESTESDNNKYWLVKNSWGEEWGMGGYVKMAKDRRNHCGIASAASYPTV
# Cathepsin B [3] = biological target: T1, Cathepsin B; conditions: dose 6.25 nM, time 15.0 min
# Procathepsin L [4] = biological target: T2, Procathepsin L; conditions: dose 6.25 nM, time 15.0 min
# Target sequence in this assay (P07711 114-333 limits assumed): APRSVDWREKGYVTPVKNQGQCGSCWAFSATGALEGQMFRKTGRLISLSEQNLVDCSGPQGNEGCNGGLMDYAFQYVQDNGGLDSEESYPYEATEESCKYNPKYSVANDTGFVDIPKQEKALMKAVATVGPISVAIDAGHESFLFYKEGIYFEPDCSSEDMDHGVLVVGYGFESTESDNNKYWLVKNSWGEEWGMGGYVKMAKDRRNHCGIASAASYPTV
compound,measurement,setting,value
CC(C)C[C@H](NC(=O)[C@H]1O[C@@H]1C(=O)O)C(=O)NCCCCN=C(N)N [E-64],IC50,Cathepsin B [1],4.6 nM
same,IC50,Procathepsin L [2],2.3 nM
same,inhibition,Cathepsin B [3],Active
same,inhibition,Procathepsin L [4],Active
